Consider two molecules from ChEMBL document CHEMBL1240522, “Effect of goniothalamin on the development of Ehrlich solid tumor in mice” (Bioorg Med Chem, 2010).

Active and inactive are the calls of the source. The rule behind the calls is not given here.

The subject of data set [1] is Mus musculus. The data set is described as follows: Acute toxicity in BALB/C mouse assessed as reduction of body weight at up to 50 mg/kg, ip after 15 days. It counts as organism-based. Further details: dose 50 mg/kg, route intraperitoneal. To be noted: in vivo, 360 h. In outline: (§1)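 Balb/C mice (20–35 g) dosed intraperitoneally at 50, 100 and 300 mg/kg. Observed for 4 h, then daily for 14 days, for body weight loss, locomotion, behaviour (agitation, lethargy), respiration, salivation, tearing eyes, cyanosis and mortality.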

The next data set has as its system 786-0. The data set is described as follows: Cytotoxicity against human 786-0 cells after 48 hrs by sulforhodamine B assay. To be noted: 786-0, 48 h. It counts as functional. The method, boiled down:
(§2)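 Cells grown in RPMI 1640 with 5% FBS at 37 °C, 5% CO2, with penicillin/streptomycin. Treated for 48 h with compound in DMSO/RPMI at […]. Fixed with 50% trichloroacetic acid, protein stained with sulforhodamine B and read at 540 nm. TGI (total growth inhibition) obtained by non-linear regression of the concentration–response curves.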

Data set [2] can be described thus: Antitumor activity against mouse EAC cells xenografted in BALB/C mouse assessed as inhibition of increase in tumor volume at 50 mg/kg, ip administered every 3 days measured on day 10 relative to control. Type of data set: functional. To be noted: Ehrlich, route intraperitoneal. The method, boiled down: (§3)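 Ehrlich cells kept as ascites by weekly ip passage of 5 × 10^5 cells in mice. Balb/C mice (n = 8/group) inoculated with 2.5 × 10^6 cells into the right hind footpad. Dosed ip every third day from day 3, vehicle 0.9% saline. Tumour volume taken as plethysmometer paw volume minus basal, every third day to day 15. Reported as % inhibition vs vehicle ± SD; ANOVA.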

Another data set deals with NCI-H460. The data set is described as follows: Cytotoxicity against human NCI-H460 cells after 48 hrs by sulforhodamine B assay. To be noted: NCI-H460, 48 h. Type of data set: functional. The method, boiled down: as §2
Data set [3] in a line: Antitumor activity against mouse EAC cells xenografted in BALB/C mouse assessed as reduction of tumor weight at 50 mg/kg, ip administered every 3 days measured on day 15 relative to control. Type of data set: functional. To be noted: Ehrlich, route intraperitoneal. The method, boiled down: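 Ehrlich footpad tumour model in Balb/C mice (n = 8/group, 2.5 × 10^6 cells) with ip dosing every third day from day 3 in 0.9% saline. Mice sacrificed on day 15 and both hind paws weighed. Relative tumour weight = (tumour paw − healthy paw weight)/body weight. Reported as % inhibition vs vehicle ± SD; ANOVA.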

The next data set deals with U-251. Description: Cytotoxicity against human U251 cells after 48 hrs by sulforhodamine B assay. It counts as functional. As to conditions: U-251, 48 h. The method, boiled down:
as §2

Data set [4] is described as follows: Cytotoxicity against human NCI-ADR-RES cells after 48 hrs by sulforhodamine B assay. Type of data set: functional. The method, boiled down: as §2
The test system of another data set is OVCAR-3. Description: Cytotoxicity against human OVCAR-3 cells after 48 hrs by sulforhodamine B assay. Type of data set: functional. To be noted: OVCAR-3, 48 h. In outline: as §2
The test system of another data set is MCF7. The data set is described as follows: Cytotoxicity against human MCF7 cells after 48 hrs by sulforhodamine B assay. It counts as functional. To be noted: MCF7, 48 h. The method, boiled down: as §2
The nature of data set [5]: Cytotoxicity against human PCO3 cells after 48 hrs by sulforhodamine B assay. It counts as functional. As to conditions: PCO3, 48 h. In outline:
as §2

The subject of data set [6] is Mus musculus. The data set is described as follows: Acute toxicity in BALB/C mouse assessed as mortality at up to 300 mg/kg, ip after 4 hrs. On the set-up: dose 300 mg/kg, route intraperitoneal. As to conditions: in vivo. It counts as organism-based. In outline:
as §1

A further data set has as its system UACC-62. The data set is described as follows: Cytotoxicity against human UACC62 cells after 48 hrs by sulforhodamine B assay. It counts as functional. As to conditions: UACC-62, 48 h. The method, boiled down: as §2
Data set [7] in a line: Antitumor activity against mouse EAC cells xenografted in BALB/C mouse assessed as inhibition of increase in tumor volume at 50 mg/kg, ip administered every 3 days measured on day 15 relative to control. As to conditions: Ehrlich, route intraperitoneal. It counts as functional. The method, boiled down: as §3
A further data set relates to HT-29. The data set is described as follows: Cytotoxicity against human HT-29 cells after 48 hrs by sulforhodamine B assay. It counts as functional. As to conditions: HT-29, 48 h. The method, boiled down: as §2
Data set [8] has as its system Mus musculus. Description: Acute toxicity in BALB/C mouse assessed as mortality at up to 300 mg/kg, ip after 15 days. Type of data set: organism-based. Further details: dose 300 mg/kg, route intraperitoneal. To be noted: in vivo, 360 h. The method, boiled down:
as §1

Data set [9] deals with Mus musculus. The data set is described as follows: Antiinflammatory activity in BALB/C mouse assessed as inhibition of carrageenan-induced paw edema at 20 mg/kg, ip administered 30 mins before carrageenan challenge measured before 48 hrs by plethysmometer. It counts as functional, organism-based. Further details: dose 20 mg/kg. The method, boiled down: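 Balb/C mice, n = 8/group. Right hind paw basal volume measured by plethysmometer. Single ip dose in 0.9% saline vehicle, then carrageenan 2.5% injected intraplantar into the right hind footpad 30 min later. Edema taken as measured minus basal volume at 1.5, 3.0, 4.5, 6.0, 24, 48 and 72 h. Expressed as % inhibition vs vehicle ± standard deviation; ANOVA.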

For `O=C1C=CC[C@@H](/C=C/c2ccccc2)O1`, the Activity entry in the data set with Mus musculus [1], in the data set on Mus musculus [6] and with Mus musculus [8] was “Non-toxic” each time. Besides, the TGI with 786-0 was 28.7 µM; in the data set on NCI-H460, 44.1 µM; in the data set on U-251 it was 24.1 µM; in data set [4], 11.5 µM; in the data set with OVCAR-3, above 100 µM; in the data set on MCF7 it was 77 µM. In addition, the values for the TGI (in data set [5]; in the data set on UACC-62; with HT-29) were 24 µM, 76.4 µM and 57.6 µM, respectively. Further, the inhibition in vivo at 50 mg/kg is 53.7% in data set [2], 39.7% in data set [3] and 48.7% in data set [7].
`CN1C(C(=O)Nc2ccccn2)=C(O)c2ccccc2S1(=O)=O`: the inhibition entry with Mus musculus [9] is “Active”.
